Common to all, as to type: functional
For test [1], the system named is Pseudomonas aeruginosa. Nature of the test: Antibacterial activity against penicillin-susceptible Pseudomonas aeruginosa ATCC 27853 incubated for 24 hrs by broth dilution method. As to conditions: ATCC 27853, 24 h. In short, it runs like this:
(§1)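 CLSI broth microdilution in cation-adjusted Mueller-Hinton broth. Twofold dilutions spanned 0.25–128 or 0.5–256 µg/mL, with CAM and AZM as controls. Log-phase bacteria were added and incubated 24 h at 37 °C. MIC was read by turbidity as the concentration of the last clear well.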
In general terms: Broth dilution looks for growth in wells or tubes with falling amounts of substance.

For test [2], the system named is Staphylococcus aureus. Nature of the test: Antibacterial activity against erythromycin-susceptible Staphylococcus aureus ATCC 25923 incubated for 24 hrs by broth dilution method. As to conditions: ATCC 25923, 24 h. In short, it runs like this:
as §1

Test [3] relates to Streptococcus pneumoniae. Nature of the test: Antibacterial activity against erythromycin-resistant Streptococcus pneumoniae AB11 expressing the ermB and mefA incubated for 24 hrs by broth dilution method.
Test [4] has as its system Escherichia coli. The test is described as follows: Antibacterial activity against penicillin-susceptible Escherichia coli ATCC 25922 incubated for 24 hrs by broth dilution method. The following applies: ATCC 25922, 24 h. In short, it runs like this: as §1
The test system of test [5] is Staphylococcus aureus. The test is described as follows: Antibacterial activity against methicillin-resistant Staphylococcus aureus ATCC 43300 incubated for 24 hrs by broth dilution method. As to conditions: ATCC 43300, 24 h.
The test system of test [6] is Bacillus subtilis. Nature of the test: Antibacterial activity against penicillin-susceptible Bacillus subtilis ATCC 9372 incubated for 24 hrs by broth dilution method. As to conditions: ATCC 9372, 24 h. In short, it runs like this:
as §1

Test [7] has as its system Streptococcus pyogenes. The test is described as follows: Antibacterial activity against erythromycin-resistant Streptococcus pyogenes 2 clinical isolate incubated for 24 hrs by broth dilution method.
For test [8], the system named is Streptococcus pyogenes. The test is described as follows: Antibacterial activity against erythromycin-susceptible Streptococcus pyogenes 1 clinical isolate incubated for 24 hrs by broth dilution method. In short, it runs like this: as §1
Test [9] deals with Streptococcus pneumoniae. Nature of the test: Antibacterial activity against erythromycin-resistant Streptococcus pneumoniae B1 expressing the ermB incubated for 24 hrs by broth dilution method.
Test [10] has as its system Staphylococcus aureus. The test is described as follows: Antibacterial activity against penicillin-resistant Staphylococcus aureus ATCC 31007 incubated for 24 hrs by broth dilution method. The following applies: ATCC 31007, 24 h.

In brackets after ≈: the same amount, converted by molar mass.

Eleven compounds from ChEMBL document CHEMBL4334458, “Design, synthesis and antibacterial evaluation of novel 15-membered 11a-azahomoclarithromycin derivatives with the 1, 2, 3-triazole side chain” (Eur J Med Chem, 2019) can be followed below.

On to `CO[C@]1(C)C[C@@H](C)[C@H](O)[C@H](C)CN(C)C[C@H](COCc2cn(-c3cccc(C(F)(F)F)c3)nn2)OC(=O)[C@H](C)[C@@H](O[C@H]2C[C@@](C)(OC)[C@@H](O)[C@H](C)O2)[C@H](C)[C@H]1O[C@@H]1O[C@H](C)C[C@H](N(C)C)[C@H]1O`, for which the minimum inhibitory concentration (MIC) (commonly the lowest concentration that inhibits growth of the organism) was 16 µg/mL (≈ 16.7 µM) in test [1]; 1 µg/mL (≈ 1.04 µM) in test [2]; 64 µg/mL (≈ 66.7 µM) in test [3]; 64 µg/mL (≈ 66.7 µM) in [4]; 256 µg/mL (≈ 267 µM) in [5]; 1 µg/mL (≈ 1.04 µM) in test [6]. Moreover, the MIC in test [7] amounted to 64 µg/mL (≈ 66.7 µM); in [8], 2 µg/mL (≈ 2.08 µM); in test [9], 128 µg/mL (≈ 133 µM); in [10] it was 256 µg/mL (≈ 267 µM).
Turning to `COc1ccc(-c2cn(C[C@H]3COC(=O)[C@H](C)[C@@H](O[C@H]4C[C@@](C)(OC)[C@@H](O)[C@H](C)O4)[C@H](C)[C@@H](O[C@@H]4O[C@H](C)C[C@H](N(C)C)[C@H]4O)[C@](C)(OC)C[C@@H](C)[C@H](O)[C@H](C)CN3C)nn2)cc1`, the MIC in [1] was greater than 128 µg/mL; in test [2], 64 µg/mL (≈ 71.7 µM); in test [3], 64 µg/mL (≈ 71.7 µM); in test [4], greater than 128 µg/mL; in test [5], 256 µg/mL (≈ 287 µM); in test [6], 32 µg/mL (≈ 35.9 µM). Besides, the MIC worked out at 256 µg/mL (≈ 287 µM) in test [7], 4 µg/mL (≈ 4.48 µM) in test [8], 256 µg/mL (≈ 287 µM) in test [9] and 256 µg/mL (≈ 287 µM) in test [10].
As to `CO[C@]1(C)C[C@@H](C)[C@H](O)[C@H](C)CN(C)[C@@H](Cn2cc(-c3ccc(Cl)cc3)nn2)COC(=O)[C@H](C)[C@@H](O[C@H]2C[C@@](C)(OC)[C@@H](O)[C@H](C)O2)[C@H](C)[C@H]1O[C@@H]1O[C@H](C)C[C@H](N(C)C)[C@H]1O`, the minimal inhibitory concentration (MIC) is greater than 128 µg/mL in [1]; 32 µg/mL (≈ 35.7 µM) in test [2]; 128 µg/mL (≈ 143 µM) in [3]; greater than 128 µg/mL in [4]; 64 µg/mL (≈ 71.4 µM) in [5]; 16 µg/mL (≈ 17.8 µM) in test [6]. Besides, the minimum inhibitory concentration (MIC) in test [7] was found to be 64 µg/mL (≈ 71.4 µM); in test [8] it was 16 µg/mL (≈ 17.8 µM); in test [9], 256 µg/mL (≈ 286 µM); in test [10] it was 128 µg/mL (≈ 143 µM).
Regarding `CO[C@]1(C)C[C@@H](C)[C@H](O)[C@H](C)CN(C)C[C@@H](COCc2cn(-c3ccc(C)cc3)nn2)OC(=O)[C@H](C)[C@@H](O[C@H]2C[C@@](C)(OC)[C@@H](O)[C@H](C)O2)[C@H](C)[C@H]1O[C@@H]1O[C@H](C)C[C@H](N(C)C)[C@H]1O`, the minimal inhibitory concentration (MIC) in test [1] was determined as 128 µg/mL (≈ 141 µM); in test [2], 4 µg/mL (≈ 4.41 µM); in test [3] it was 64 µg/mL (≈ 70.6 µM); in test [4] it was 128 µg/mL (≈ 141 µM); in test [5], 128 µg/mL (≈ 141 µM); in test [6], 2 µg/mL (≈ 2.21 µM). Moreover, the minimum inhibitory concentration (MIC) turned out to be 32 µg/mL (≈ 35.3 µM) in test [7], 4 µg/mL (≈ 4.41 µM) in [8], 128 µg/mL (≈ 141 µM) in test [9] and 256 µg/mL (≈ 283 µM) in test [10].
`COc1cccc(-n2cc(COC[C@@H]3CN(C)C[C@@H](C)[C@@H](O)[C@H](C)C[C@@](C)(OC)[C@H](O[C@@H]4O[C@H](C)C[C@H](N(C)C)[C@H]4O)[C@@H](C)[C@H](O[C@H]4C[C@@](C)(OC)[C@@H](O)[C@H](C)O4)[C@@H](C)C(=O)O3)nn2)c1`: the MIC in test [1] was found to be 128 µg/mL (≈ 139 µM); in test [2] it was 2 µg/mL (≈ 2.17 µM); in [3] it was 64 µg/mL (≈ 69.4 µM); in test [4], 128 µg/mL (≈ 139 µM); in [5], 256 µg/mL (≈ 278 µM); in test [6], 2 µg/mL (≈ 2.17 µM). Further, the minimal inhibitory concentration (MIC) came to 64 µg/mL (≈ 69.4 µM) in test [7], 2 µg/mL (≈ 2.17 µM) in test [8], 128 µg/mL (≈ 139 µM) in test [9] and 256 µg/mL (≈ 278 µM) in test [10].
For `CO[C@]1(C)C[C@@H](C)[C@H](O)[C@H](C)CN(C)C[C@H](Cn2cc(-c3ccccn3)nn2)OC(=O)[C@H](C)[C@@H](O[C@H]2C[C@@](C)(OC)[C@@H](O)[C@H](C)O2)[C@H](C)[C@H]1O[C@@H]1O[C@H](C)C[C@H](N(C)C)[C@H]1O`, the MIC was 64 µg/mL (≈ 74.2 µM) in test [1]; 4 µg/mL (≈ 4.63 µM) in [2]; 256 µg/mL (≈ 297 µM) in test [3]; 128 µg/mL (≈ 148 µM) in test [4]; greater than 256 µg/mL in test [5]; 2 µg/mL (≈ 2.32 µM) in test [6]. The minimal inhibitory concentration (MIC) in test [7] was 128 µg/mL (≈ 148 µM); in test [8], 1 µg/mL (≈ 1.16 µM); in test [9], greater than 256 µg/mL; in test [10] it was greater than 256 µg/mL.
In the case of `COc1ccc(-n2cc(COC[C@H]3CN(C)C[C@@H](C)[C@@H](O)[C@H](C)C[C@@](C)(OC)[C@H](O[C@@H]4O[C@H](C)C[C@H](N(C)C)[C@H]4O)[C@@H](C)[C@H](O[C@H]4C[C@@](C)(OC)[C@@H](O)[C@H](C)O4)[C@@H](C)C(=O)O3)nn2)cc1`, the minimal inhibitory concentration (MIC) in test [1] is 16 µg/mL (≈ 17.4 µM); in [2], 1 µg/mL (≈ 1.08 µM); in test [3], 64 µg/mL (≈ 69.4 µM); in [4] it was 64 µg/mL (≈ 69.4 µM); in test [5], greater than 256 µg/mL; in test [6] it was 0.5 µg/mL (≈ 0.542 µM). The MIC in [7] was 128 µg/mL (≈ 139 µM); in test [8], 0.25 µg/mL (≈ 0.271 µM); in test [9], greater than 256 µg/mL; in test [10], greater than 256 µg/mL.
With `CO[C@]1(C)C[C@@H](C)[C@H](O)[C@H](C)CN(C)C[C@@H](Cn2cc(-c3ccccc3)nn2)OC(=O)[C@H](C)[C@@H](O[C@H]2C[C@@](C)(OC)[C@@H](O)[C@H](C)O2)[C@H](C)[C@H]1O[C@@H]1O[C@H](C)C[C@H](N(C)C)[C@H]1O`, the MIC worked out at 64 µg/mL (≈ 74.2 µM) in [1]; 0.5 µg/mL (≈ 0.58 µM) in test [2]; 64 µg/mL (≈ 74.2 µM) in [3]; 64 µg/mL (≈ 74.2 µM) in [4]; 256 µg/mL (≈ 297 µM) in test [5]; 1 µg/mL (≈ 1.16 µM) in [6]. In addition, the MIC in test [7] is 64 µg/mL (≈ 74.2 µM); in test [8], 0.5 µg/mL (≈ 0.58 µM); in test [9], 64 µg/mL (≈ 74.2 µM); in [10], 128 µg/mL (≈ 148 µM).
Turning to `CO[C@]1(C)C[C@@H](C)[C@H](O)[C@H](C)CN(C)[C@H](Cn2cc(-c3ccccc3)nn2)COC(=O)[C@H](C)[C@@H](O[C@H]2C[C@@](C)(OC)[C@@H](O)[C@H](C)O2)[C@H](C)[C@H]1O[C@@H]1O[C@H](C)C[C@H](N(C)C)[C@H]1O`, the MIC in [1] is 64 µg/mL (≈ 74.2 µM); in [2], 8 µg/mL (≈ 9.28 µM); in test [3] it was 256 µg/mL (≈ 297 µM); in test [4], 64 µg/mL (≈ 74.2 µM); in [5], 256 µg/mL (≈ 297 µM); in test [6], 16 µg/mL (≈ 18.6 µM). Also, the minimal inhibitory concentration (MIC) was found to be 128 µg/mL (≈ 148 µM) in [7], 8 µg/mL (≈ 9.28 µM) in test [8], 256 µg/mL (≈ 297 µM) in test [9] and 128 µg/mL (≈ 148 µM) in test [10].
Consider `CCCCc1ccc(-c2cn(C[C@H]3CN(C)C[C@@H](C)[C@@H](O)[C@H](C)C[C@@](C)(OC)[C@H](O[C@@H]4O[C@H](C)C[C@H](N(C)C)[C@H]4O)[C@@H](C)[C@H](O[C@H]4C[C@@](C)(OC)[C@@H](O)[C@H](C)O4)[C@@H](C)C(=O)O3)nn2)cc1`, for which the MIC was found to be 64 µg/mL (≈ 69.7 µM) in [1]; 1 µg/mL (≈ 1.09 µM) in [2]; 32 µg/mL (≈ 34.8 µM) in test [3]; 128 µg/mL (≈ 139 µM) in test [4]; 16 µg/mL (≈ 17.4 µM) in [5]; 1 µg/mL (≈ 1.09 µM) in [6]. The MIC turned out to be 16 µg/mL (≈ 17.4 µM) in [7], 0.06 µg/mL (≈ 0.0653 µM) in test [8], 16 µg/mL (≈ 17.4 µM) in test [9] and 32 µg/mL (≈ 34.8 µM) in test [10].
`CO[C@]1(C)C[C@@H](C)[C@H](O)[C@H](C)CN(C)C[C@@H](COCc2cn(-c3ccccn3)nn2)OC(=O)[C@H](C)[C@@H](O[C@H]2C[C@@](C)(OC)[C@@H](O)[C@H](C)O2)[C@H](C)[C@H]1O[C@@H]1O[C@H](C)C[C@H](N(C)C)[C@H]1O`: the minimum inhibitory concentration (MIC) in test [1] was 128 µg/mL (≈ 143 µM); in test [2], 2 µg/mL (≈ 2.24 µM); in test [3], 128 µg/mL (≈ 143 µM); in [4] it was 128 µg/mL (≈ 143 µM); in test [5], greater than 256 µg/mL; in test [6] it was 0.5 µg/mL (≈ 0.56 µM). Also, the minimum inhibitory concentration (MIC) is 128 µg/mL (≈ 143 µM) in test [7], 2 µg/mL (≈ 2.24 µM) in [8], greater than 256 µg/mL in test [9] and greater than 256 µg/mL in [10].
